What was measured:
[1] = system: EJ; experiment: Percent inhibition of tumor growth relative to control tumors in tumor xenograft nude mice (with p<0.001 compared to control) against EJ at a dose of 40 mg/kg, bid on day 15;Regression.; type: functional, organism-based; parameters: dose 40 mg/kg; conditions: Homo sapiens
In short: (§1)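 Female athymic BALB/c nu/nu mice, 5–7 weeks old, acclimated ≥1 week, inoculated s.c. intrascapularly with 10^7 tumor cells. Tumour volume measured in three dimensions every three days as 1/6·π·L·W·H. At ~100 mm3 mice randomised, 8 per group (Day 0). Dosing by gastric gavage twice daily from Day 1 for 21 days; vehicle 0.9% saline. Ulcerated tumours excluded; Student's t-test.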

[2] = system: EJ; experiment: Percent inhibition of tumor growth relative to control tumors in tumor xenograft nude mice (with p<0.001 compared to control) against EJ at a dose of 60 mg/kg, bid on day 15;Regression.; type: functional, organism-based; parameters: dose 60 mg/kg; conditions: Homo sapiens; in short: as §1
[3] = target: T1, Protein farnesyltransferase (Homo sapiens, UniProt P49354+P49356); experiment: Inhibition of farnesyltransferase activity against H-Ras; type: protein-complex assay
In short: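 FTase (16.6 nM) incubated 30 min at 37 °C with H-Ras substrate, [3H]farnesyl pyrophosphate and serially diluted compound. Buffer: 50 mM HEPES pH 7.4, KCl, MgCl2, ZnCl2, 0.5% N-octylglucoside, 10 mM DTT. Reactions quenched with 10% HCl in ethanol. Farnesylated Ras captured on glass-fiber filters and scintillation counted. IC50 is the concentration halving [3H]FPP incorporation; mean of three experiments.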

[4] = target: T1, Protein farnesyltransferase; experiment: Inhibition of farnesyltransferase activity against K-Ras; type: protein-complex assay
In short: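 K-Ras used as acceptor substrate with FTase (16.6 nM) and [3H]FPP plus serially diluted inhibitor, 30 min at 37 °C, in HEPES pH 7.4 buffer with Mg2+, Zn2+, KCl, octylglucoside and DTT. Stopped with acidic ethanol, then filter binding and scintillation counting of labeled K-Ras. IC50 is 50% reduction of [3H]FPP transfer; mean of three determinations.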

[5] = target: Geranylgeranyl transferase type I (Homo sapiens, UniProt P49354+P53609); experiment: Inhibition of Geranylgeranyl transferase type I; type: protein-complex assay
[6] = system: T-24; experiment: Inhibition of anchorage independent growth of human tumor cell line T24 H-ras-transformed in soft agar; type: functional
In short: (§2)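 Cells adapted 2–3 days in DMEM + 10% FBS after thawing. Bottom layer 0.5% agar with DMEM/FBS and compound; top layer 0.33% agar with compound, cells at 2–5×10^3 cells/mL. Colonies counted by microscope after two weeks in humidified CO2 incubator. GI50 from plot of % colony growth versus log10 concentration for each cell line.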

[7] = system: A549; experiment: Inhibition of anchorage independent growth of human tumor cell line A549 K-ras-transformed in soft agar; type: functional; in short: as §2
[8] = system: HCT-116; experiment: Inhibition of anchorage independent growth of human tumor cell line HCT116 K-ras-transformed in soft agar; type: functional; in short: as §2
[9] = system: EJ; experiment: Inhibition of anchorage independent growth of human tumor cell line EJ H-ras-transformed in soft agar; type: functional; in short: as §2
[10] = system: HCT-116; experiment: Percent inhibition of tumor growth relative to control tumors in tumor xenograft nude mice against HCT116 at a dose of 40 mg/kg, bid on day 21;p<0.001.; type: functional, Homo sapiens; conditions: Mus musculus, HCT-116, 504 h; in short: as §1
[11] = system: HCT-116; experiment: Percent inhibition of tumor growth relative to control tumors in tumor xenograft nude mice against HCT116 at a dose of 60 mg/kg, bid on day 21;p<0.001; type: functional, Homo sapiens; conditions: Mus musculus, HCT-116, 504 h; in short: as §1
[12] = system: EJ; experiment: Percent inhibition of tumor growth relative to control tumors in tumor xenograft nude mice against EJ at a dose of 20 mg/kg, bid on day 15;p<0.001; type: functional, Homo sapiens; conditions: Mus musculus, 360 h; in short: as §1
[13] = system: HT-29; experiment: Inhibition of anchorage independent growth of human tumor cell line HT-29 K-ras-transformed in soft agar; type: functional; in short: as §2

Row | Structure (SMILES) | IC50 [3] [nM] | IC50 [4] [nM] | IC50 [5] [nM] | also measured
1 | CN1CCN(C(=O)c2cn(Cc3cncn3Cc3ccc4c(c3)OCO4)cc2-c2cccc3ccccc23)CC1 [listing 1 of 3 here] |  |  |  | inhibition [1]: Regression; inhibition [2]: Regression
2 | CCOC(=O)c1cn(Cc2c[nH]cn2)cc1-c1cccc2ccccc12 | 500 |  |  | 
3 | CN1CCN(C(=O)c2cn(Cc3cncn3Cc3ccc4c(c3)OCO4)cc2-c2cccc3ccccc23)CC1 [listing 2 of 3 here] | 0.9 |  | 16000 | 
4 | O=C(c1cn(Cc2cnc[nH]2)cc1-c1ccccc1)N1CCOCC1 | 2000 |  |  | 
5 | CN1CCN(C(=O)c2cn(Cc3cncn3Cc3ccc4c(c3)OCO4)cc2-c2cccc3ccccc23)CC1 [listing 3 of 3 here] |  |  |  | GI50 [6]: 0.45 nM; GI50 [7]: 1.2 nM; GI50 [8]: 17.6 nM; GI50 [9]: 0.56 nM; inhibition in vivo at 40 mg/kg [10]: 43%; inhibition in vivo at 60 mg/kg [11]: 55%; inhibition in vivo at 20 mg/kg [12]: 78%; GI50 [13]: 4.5 nM

Second part, led by results:

Row | IC50 [3] [nM] | IC50 [4] [nM] | IC50 [5] [nM] | Structure (SMILES) | also measured
6 | 1.5 | 2.1 |  | O=C(c1cn(Cc2cncn2Cc2ccccc2)cc1-c1cccc2ccccc12)N1CCOCC1 | 
7 | 3 | 100 | > 100000 | Cn1cncc1Cn1cc(C(=O)N2CCOCC2)c(-c2cccc3ccccc23)c1 | 
8 |  |  | 10000 | COCCN(C)C(=O)c1cn(Cc2cncn2Cc2ccc3c(c2)OCO3)cc1-c1cccc2ccccc12 | 
9 | 0.9 |  | 12000 | O=C(c1cn(Cc2cncn2Cc2ccc3c(c2)OCO3)cc1-c1cccc2ccccc12)N1CCOCC1 | 
10 |  | 1830 |  | O=C(c1cn(Cc2c[nH]cn2)cc1-c1cccc2ccccc12)N1CCOCC1 | 

Source: ChEMBL document CHEMBL1133861, “A novel class of highly potent, selective, and non-peptidic inhibitor of Ras farnesyltransferase (FTase)” (Bioorg Med Chem Lett, 2001)
